Experiment [1] deals with Staphylococcus aureus. Put plainly: Bactericidal activity against methicillin-resistant Staphylococcus aureus CCARM 3167 after 24 hrs by agar plate method. It counts as functional. The conditions noted are these: CCARM 3167, 24 h. Put shortly:
(§1)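 5 µL from each well without visible growth plated on fresh Mueller-Hinton agar, then 37 °C for a further 24 h. MBC is the lowest concentration giving no visible colonies. Run in triplicate.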

Experiment [2] has as its system Pseudomonas aeruginosa. Put plainly: Antibacterial activity against Pseudomonas aeruginosa 2004 after 24 hrs by two-fold serial dilution method. It counts as functional. The conditions noted are these: Pseudomonas aeruginosa, 2004, 24 h. The method in brief: (§2)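 Strains grown to mid-log phase in Mueller-Hinton broth, then diluted 1000-fold in the same broth to about 10^5 CFU/mL. Compounds were made up as DMSO stocks and two-fold serially diluted from a final top concentration of 64 µg/mL. Incubation was 37 °C for 24 h. Growth was read as absorbance at 630 nm on a microplate reader. MIC assays were run in triplicate.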

The subject of experiment [3] is Staphylococcus aureus. Put plainly: Antibacterial activity against methicillin-resistant Staphylococcus aureus CCARM 3167 after 24 hrs by two-fold serial dilution method. In kind it is functional. The conditions noted are these: CCARM 3167, 24 h. Put shortly:
(§3)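 Broth microdilution MIC. Bacteria grown to mid-log phase in Mueller-Hinton broth, diluted 1000-fold, about 10^5 CFU/mL. Compounds from DMSO stocks, two-fold serial dilution from a final 64 µg/mL. Incubation at 37 °C for 24 h. Growth read as absorbance at 630 nm on a microplate reader. Run in triplicate.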

The test system of experiment [4] is Staphylococcus aureus. Put plainly: Antibacterial activity against methicillin-resistant Staphylococcus aureus CCARM 3506 after 24 hrs by two-fold serial dilution method. In kind it is functional. The following applies: CCARM 3506, 24 h. The method in brief:
as §3

In experiment [5] the test system is Staphylococcus aureus. Put plainly: Bactericidal activity against quinolone-resistant Staphylococcus aureus CCARM 3505 after 24 hrs by agar plate method. The following applies: CCARM 3505, 24 h. In kind it is functional. The method in brief: as §1
In experiment [6] the test system is Staphylococcus aureus. The experiment can be described thus: Antibacterial activity against quinolone-resistant Staphylococcus aureus CCARM 3519 after 24 hrs by two-fold serial dilution method. The following applies: CCARM 3519, 24 h. In kind it is functional. Put shortly: as §3
A further experiment has as its system Candida albicans. Put plainly: Antifungal activity against Candida albicans 7535 after 24 hrs by two-fold serial dilution method. It counts as functional. The following applies: Candida albicans, 7535, 24 h.
Experiment [7] concerns Escherichia coli. Put plainly: Antibacterial activity against Escherichia coli KCTC 1924 after 24 hrs by two-fold serial dilution method. In kind it is functional. The following applies: KCTC 1924, 24 h. The method in brief: as §2
Experiment [8] concerns Staphylococcus aureus. The experiment can be described thus: Antibacterial activity against Staphylococcus aureus KCTC 503 after 24 hrs by two-fold serial dilution method. In kind it is functional. The following applies: KCTC 503, 24 h. Put shortly:
as §2

Experiment [9] relates to Escherichia coli. Put plainly: Antibacterial activity against Escherichia coli CCARM 1356 after 24 hrs by two-fold serial dilution method. It counts as functional. The conditions noted are these: CCARM 1356, 24 h. Put shortly:
as §2

Experiment [10] deals with Staphylococcus aureus. Put plainly: Antibacterial activity against Staphylococcus aureus RN4220 after 24 hrs by two-fold serial dilution method. In kind it is functional. The following applies: RN4220, 24 h. Put shortly: as §3
Experiment [11] concerns Staphylococcus aureus. The experiment can be described thus: Antibacterial activity against quinolone-resistant Staphylococcus aureus CCARM 3505 after 24 hrs by two-fold serial dilution method. In kind it is functional. The following applies: CCARM 3505, 24 h. The method in brief: as §3
Experiment [12] deals with Staphylococcus aureus. Put plainly: Ratio of MBC to MIC for Staphylococcus aureus KCTC 503. It counts as functional. The method in brief: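 The ratio divides MBC by MIC for the same strain. MIC comes from two-fold broth microdilution in Mueller-Hinton broth (about 10^5 CFU/mL, 37 °C, 24 h, absorbance at 630 nm). MBC comes from subculturing 5 µL from clear wells onto Mueller-Hinton agar for another 24 h at 37 °C, taken as the lowest concentration with no colonies.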

The test system of experiment [13] is Streptococcus mutans. The experiment can be described thus: Bactericidal activity against Streptococcus mutans 3065 after 24 hrs by agar plate method. The following applies: Streptococcus mutans, 3065, 24 h. In kind it is functional. The method in brief: (§4)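 Samples of 5 µL from MIC wells with no visible growth were plated onto fresh Mueller-Hinton agar and incubated a further 24 h at 37 °C. MBC is the lowest concentration giving no visible colony growth on the agar. Assays were run in triplicate.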

Experiment [14] deals with Streptococcus mutans. Put plainly: Antibacterial activity against Streptococcus mutans 3065 after 24 hrs by two-fold serial dilution method. It counts as functional. The following applies: Streptococcus mutans, 3065, 24 h. The method in brief: as §2
In experiment [15] the test system is Staphylococcus aureus. Put plainly: Bactericidal activity against quinolone-resistant Staphylococcus aureus CCARM 3519 after 24 hrs by agar plate method. It counts as functional. The following applies: CCARM 3519, 24 h. The method in brief:
as §1

Experiment [16] relates to Staphylococcus aureus. Put plainly: Bactericidal activity against Staphylococcus aureus KCTC 503 after 24 hrs by agar plate method. The following applies: KCTC 503, 24 h. It counts as functional. Put shortly:
as §1

For a further experiment, the system named is Salmonella typhimurium. The experiment can be described thus: Antibacterial activity against Salmonella typhimurium 2421 after 24 hrs by two-fold serial dilution method. It counts as functional, Salmonella enterica subsp. enterica serovar Typhimurium. The conditions noted are these: Salmonella enterica, 2421, 24 h. The method in brief: as §2
For experiment [17], the system named is Staphylococcus aureus. Put plainly: Antibacterial activity against Staphylococcus aureus KCTC 209 after 24 hrs by two-fold serial dilution method. In kind it is functional. The conditions noted are these: KCTC 209, 24 h. Put shortly:
as §2

For experiment [18], the system named is Pseudomonas aeruginosa. The experiment can be described thus: Antibacterial activity against Pseudomonas aeruginosa 2742 after 24 hrs by two-fold serial dilution method. In kind it is functional. The conditions noted are these: Pseudomonas aeruginosa, 2742, 24 h. Put shortly: as §2
Experiment [19] deals with Staphylococcus aureus. Put plainly: Bactericidal activity against methicillin-resistant Staphylococcus aureus CCARM 3506 after 24 hrs by agar plate method. The following applies: CCARM 3506, 24 h. In kind it is functional. The method in brief: as §1
Experiment [20] relates to Staphylococcus aureus. Put plainly: Bactericidal activity against Staphylococcus aureus RN4220 after 24 hrs by agar plate method. In kind it is functional. The following applies: RN4220, 24 h. The method in brief: as §4
Experiment [21] concerns Staphylococcus aureus. Put plainly: Bactericidal activity against Staphylococcus aureus KCTC 209 after 24 hrs by agar plate method. It counts as functional. The conditions noted are these: KCTC 209, 24 h. The method in brief: as §4
In experiment [22] the test system is Escherichia coli. Put plainly: Bactericidal activity against Escherichia coli KCTC 1924 after 24 hrs by agar plate method. It counts as functional. The following applies: KCTC 1924, 24 h. The method in brief: as §4

Converted amounts (≈) assume the structure as drawn.

With `Cc1cccc(-c2n[nH]c(=S)n2/N=C/c2ccc(/C=C3\SC(=S)N([C@@H](Cc4ccccc4)C(=O)O)C3=O)cc2)c1`, the MBC amounted to 128 µg/mL (≈ 219 µM) against Staphylococcus aureus [1]; 64 µg/mL (≈ 109 µM) with Staphylococcus aureus [5]; 256 µg/mL (≈ 437 µM) in the experiment with Streptococcus mutans [13]; 128 µg/mL (≈ 219 µM) in the experiment with Staphylococcus aureus [15]; 128 µg/mL (≈ 219 µM) in the experiment with Staphylococcus aureus [16]; 64 µg/mL (≈ 109 µM) in the experiment on Staphylococcus aureus [19]. The MBC with Staphylococcus aureus [20] came to 32 µg/mL (≈ 54.6 µM). Further, the MIC is more than 128 µg/mL in the experiment on Pseudomonas aeruginosa [2]; 16 µg/mL (≈ 27.3 µM) in the experiment with Staphylococcus aureus [3]; 16 µg/mL (≈ 27.3 µM) against Staphylococcus aureus [4]; 16 µg/mL (≈ 27.3 µM) against Staphylococcus aureus [6]; more than 64 µg/mL against Candida albicans; more than 128 µg/mL against Escherichia coli [7]. Further, the MIC was 64 µg/mL (≈ 109 µM) in the experiment with Staphylococcus aureus [8]; more than 128 µg/mL against Escherichia coli [9]; 32 µg/mL (≈ 54.6 µM) in the experiment with Staphylococcus aureus [10]; 16 µg/mL (≈ 27.3 µM) in the experiment with Staphylococcus aureus [11]; 64 µg/mL (≈ 109 µM) against Streptococcus mutans [14]; more than 128 µg/mL with Salmonella typhimurium. Also, the values for the MIC with Staphylococcus aureus [17] and in the experiment with Pseudomonas aeruginosa [18] were more than 64 µg/mL and more than 128 µg/mL, respectively. Also, in the experiment with Staphylococcus aureus [12], the Ratio result is “<=4”.
Consider `Cc1ccc(-c2n[nH]c(=S)n2/N=C/c2ccc(/C=C3\SC(=S)N([C@@H](Cc4ccccc4)C(=O)O)C3=O)cc2)cc1`, for which the MBC against Staphylococcus aureus [1] was 64 µg/mL (≈ 109 µM); against Staphylococcus aureus [5], 128 µg/mL (≈ 219 µM); against Streptococcus mutans [13], more than 256 µg/mL; in the experiment on Staphylococcus aureus [15], more than 128 µg/mL; in the experiment on Staphylococcus aureus [16] it was 64 µg/mL (≈ 109 µM); against Staphylococcus aureus [19], 128 µg/mL (≈ 219 µM). For the same molecule, in the experiment with Staphylococcus aureus [20], the MBC was 8 µg/mL (≈ 13.7 µM). The minimum inhibitory concentration (MIC) in the experiment with Pseudomonas aeruginosa [2] is more than 128 µg/mL; in the experiment on Staphylococcus aureus [3], 8 µg/mL (≈ 13.7 µM); against Staphylococcus aureus [4], 16 µg/mL (≈ 27.3 µM); against Staphylococcus aureus [6], 16 µg/mL (≈ 27.3 µM); with Candida albicans it was more than 64 µg/mL; against Escherichia coli [7] it was more than 128 µg/mL. Also, the minimum inhibitory concentration (MIC) was 64 µg/mL (≈ 109 µM) with Staphylococcus aureus [8]; more than 128 µg/mL in the experiment on Escherichia coli [9]; 8 µg/mL (≈ 13.7 µM) in the experiment with Staphylococcus aureus [10]; 16 µg/mL (≈ 27.3 µM) in the experiment on Staphylococcus aureus [11]; 64 µg/mL (≈ 109 µM) in the experiment with Streptococcus mutans [14]; more than 128 µg/mL in the experiment on Salmonella typhimurium. Also, the MIC was more than 64 µg/mL in the experiment on Staphylococcus aureus [17] and more than 128 µg/mL with Pseudomonas aeruginosa [18]. In addition, the Ratio result in the experiment with Staphylococcus aureus [12] is given as “<=4”.
Turning to `O=C(O)CN1C(=O)/C(=C/c2ccc(/C=N/n3c(-c4ccc(F)cc4)n[nH]c3=S)cc2)SC1=S`, the minimal bactericidal concentration (MBC) is more than 128 µg/mL in the experiment on Staphylococcus aureus [1], more than 256 µg/mL in the experiment with Staphylococcus aureus [21], more than 256 µg/mL in the experiment on Staphylococcus aureus [15] and more than 256 µg/mL against Staphylococcus aureus [20]. The minimum inhibitory concentration (MIC) against Pseudomonas aeruginosa [2] was more than 128 µg/mL; against Staphylococcus aureus [3], 16 µg/mL (≈ 32 µM); against Staphylococcus aureus [4], more than 64 µg/mL; with Staphylococcus aureus [6], 32 µg/mL (≈ 64.1 µM); in the experiment with Candida albicans, more than 64 µg/mL; in the experiment with Escherichia coli [7], more than 128 µg/mL. Besides, the MIC with Staphylococcus aureus [8] was more than 64 µg/mL; with Escherichia coli [9], more than 128 µg/mL; with Staphylococcus aureus [10] it was 64 µg/mL (≈ 128 µM); against Staphylococcus aureus [11], more than 64 µg/mL; against Streptococcus mutans [14] it was more than 64 µg/mL; against Salmonella typhimurium, more than 128 µg/mL. Also, the MIC against Staphylococcus aureus [17] was 64 µg/mL (≈ 128 µM); in the experiment on Pseudomonas aeruginosa [18], more than 128 µg/mL.
As for `O=C1NC(=S)S/C1=C\c1ccc(/C=N/n2c(-c3ccccc3Cl)n[nH]c2=S)cc1`, the minimum bactericidal concentration (MBC) against Staphylococcus aureus [1] was more than 128 µg/mL; against Staphylococcus aureus [5] it was more than 128 µg/mL; in the experiment on Staphylococcus aureus [21], more than 256 µg/mL; with Streptococcus mutans [13], more than 128 µg/mL; against Staphylococcus aureus [15], more than 128 µg/mL; with Staphylococcus aureus [16], more than 256 µg/mL. Besides, the MBC in the experiment on Escherichia coli [22] is more than 128 µg/mL; in the experiment on Staphylococcus aureus [19], more than 128 µg/mL; against Staphylococcus aureus [20] it was more than 256 µg/mL. The MIC against Pseudomonas aeruginosa [2] was more than 128 µg/mL; against Staphylococcus aureus [3] it was 16 µg/mL (≈ 34.9 µM); against Staphylococcus aureus [4], 16 µg/mL (≈ 34.9 µM); in the experiment with Staphylococcus aureus [6] it was 16 µg/mL (≈ 34.9 µM); against Candida albicans it was more than 64 µg/mL; in the experiment on Escherichia coli [7] it was 16 µg/mL (≈ 34.9 µM). In addition, the MIC in the experiment with Staphylococcus aureus [8] is 16 µg/mL (≈ 34.9 µM); in the experiment with Escherichia coli [9] it was more than 128 µg/mL; against Staphylococcus aureus [10], 32 µg/mL (≈ 69.9 µM); with Staphylococcus aureus [11] it was 16 µg/mL (≈ 34.9 µM); against Streptococcus mutans [14], 16 µg/mL (≈ 34.9 µM); with Salmonella typhimurium it was more than 128 µg/mL. For the same molecule, the MIC in the experiment on Staphylococcus aureus [17] is 64 µg/mL (≈ 140 µM); in the experiment with Pseudomonas aeruginosa [18], more than 128 µg/mL.

The values are drawn from ChEMBL document CHEMBL3596093, “Synthesis and antimicrobial evaluation of 5-aryl-1,2,4-triazole-3-thione derivatives containing a rhodanine moiety” (2015).
